From ChEMBL document CHEMBL1139431, “Synthesis of both enantiomers of hydroxypipecolic acid derivatives equivalent to 5-azapyranuronic acids and evaluation of their inhibitory activities against glycosidases” (Bioorg Med Chem, 2008)

Key:
[1] = species: Bos taurus; assay: Inhibition of bovine liver beta-glucuronidase at 1000 uM
Summary of the method: (§1)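 Enzyme from bovine liver, run at pH 5.0. A p-nitrophenyl glycoside substrate (2 mM) is used in a 1 mL reaction with an appropriate amount of enzyme. Termination is by 2 mL of 400 mM Na₂CO₃, with spectrophotometric detection of liberated p-nitrophenol at 400 nm.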

[2] = tested on: Escherichia coli; assay: Inhibition of Escherichia coli beta-glucuronidase at 1000 uM
Summary of the method: (§2)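 E. coli β-glucuronidase assayed at pH 6.8 in a 1 mL mixture containing 2 mM p-nitrophenyl glycoside substrate and an appropriate amount of enzyme. The reaction is stopped with 2 mL of 400 mM Na₂CO₃, and released p-nitrophenol is read at 400 nm.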

[3] = Inhibition of bovine kidney beta-N-acetylglucosaminidase at 1000 uM; type: functional; conditions: Bos taurus
Summary of the method: (§3)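 β-N-Acetylglucosaminidase from bovine kidney, pH 4.5. The substrate is a p-nitrophenyl glycoside at 2 mM, with an appropriate amount of enzyme in a 1 mL mixture. The reaction is quenched with 2 mL of 400 mM Na₂CO₃, and p-nitrophenol is measured at 400 nm.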

[4] = target: T1, Alpha-N-acetylgalactosaminidase (Gallus gallus) (UniProt Q90744); assay: Inhibition of chicken liver alpha-N-acetylgalactosaminidase at 1000 uM
T1 sequence (whole entry): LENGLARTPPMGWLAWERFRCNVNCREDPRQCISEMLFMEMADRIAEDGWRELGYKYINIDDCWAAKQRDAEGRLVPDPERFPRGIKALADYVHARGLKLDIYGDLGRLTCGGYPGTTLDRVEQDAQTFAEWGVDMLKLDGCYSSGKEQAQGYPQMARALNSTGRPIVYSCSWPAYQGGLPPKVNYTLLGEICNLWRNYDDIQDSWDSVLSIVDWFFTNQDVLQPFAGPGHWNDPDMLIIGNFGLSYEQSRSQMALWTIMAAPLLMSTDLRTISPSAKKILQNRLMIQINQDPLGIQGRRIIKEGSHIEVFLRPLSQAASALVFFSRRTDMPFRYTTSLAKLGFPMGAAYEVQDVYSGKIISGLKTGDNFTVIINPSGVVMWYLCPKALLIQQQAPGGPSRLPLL
Summary of the method: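 Chicken liver α-N-acetylgalactosaminidase at pH 4.0. The reaction (1 mL) holds 2 mM p-nitrophenyl glycoside and an appropriate amount of enzyme. It is stopped by 2 mL of 400 mM Na₂CO₃, and p-nitrophenol release is quantified at 400 nm.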

[5] = tested on: Beta-hexosaminidase (Homo sapiens); assay: Inhibition of human Placental beta-N-acetylglucosaminidase at 1000 uM
[6] = Inhibition of bovine liver beta-glucuronidase; design: species or system Bos taurus; summary of the method: as §1
[7] = Inhibition of Escherichia coli beta-glucuronidase; summary of the method: as §2
[8] = Inhibition of bovine kidney beta-N-acetylglucosaminidase; design: species or system Bos taurus; summary of the method: as §3
[9] = target: Beta-hexosaminidase (Homo sapiens); assay: Inhibition of human Placental beta-N-acetylglucosaminidase

Compound	inhibition [1] [%]	inhibition [2] [%]	inhibition [4] [%]	inhibition [5] [%]	IC50 [6] [µM]	IC50 [7] [µM]	IC50 [8] [µM]	IC50 [9] [µM]	inhibition at 1000 µM [3] [%]	Ki [7] [µM]
O=C(O)[C@@H]1NCCC[C@@H]1O	15	23	3.2	46					47	
O=C(O)[C@H]1NC[C@H](O)[C@@H](O)[C@@H]1O	95	72	0.2	43	70	215			13	400
O=C(O)[C@H]1NC[C@@H](O)[C@@H](O)[C@@H]1O	14	1	3.8	28					0.5	
O=C(O)[C@@H]1NC[C@@H](O)[C@@H](O)[C@@H]1O	9.4	1.2	7.2	2.1					1.7	
O=C(O)[C@H]1NCC=C[C@@H]1O	19	2	25	60			720	750	58	
O=C(O)[C@H]1NCCC[C@@H]1O	0.89	31	5.2	36					38	
O=C(O)[C@H]1NCCC[C@H]1O	0.18	24	2.5	30					20	
O=C(O)[C@@H]1NC[C@H](O)[C@@H](O)[C@H]1O	6.8	5.2	4	42					27	
O=C(O)[C@H]1NC[C@@H](O)[C@H](O)[C@@H]1O	20	1.1	11	42					17	
O=C(O)[C@@H]1NC[C@H](O)[C@H](O)[C@H]1O	12	2.6	4.4	39					18	
O=C(O)[C@@H]1NCC=C[C@@H]1O	10	0.9	1.3	14					0.8	
O=C(O)[C@@H]1NCCC[C@H]1O	0.62	20	1.3	25					32	
O=C(O)[C@H]1NCC=C[C@H]1O	8.6	3.3	0.2	17					7.3	
O=C(O)[C@@H]1NCC=C[C@H]1O	0.2	0.9	3.2	14					15	

Now from value to compound, other results behind:

inhibition [1] [%]	inhibition [2] [%]	inhibition [4] [%]	inhibition [5] [%]	IC50 [6] [µM]	IC50 [7] [µM]	IC50 [8] [µM]	IC50 [9] [µM]	Compound	inhibition at 1000 µM [3] [%]	Ki [7] [µM]
2.1	0.6	4.5	26					O=C(O)[C@H]1NC[C@H](O)[C@H](O)[C@@H]1O	14	
3.1	1.3	8.2	26					O=C(O)[C@@H]1NC[C@@H](O)[C@@H](O)[C@H]1O	10	
7.1	6.3	10	0.8					O=C(O)[C@@H]1NC[C@@H](O)[C@H](O)[C@@H]1O	0.5	
8.8	2.3	21	7.6					O=C(O)[C@H]1NC[C@H](O)[C@H](O)[C@H]1O	5.5	
87	21	31	2.6	86				O=C(O)[C@H]1NC[C@H](O)[C@@H](O)[C@H]1O	1.9	
15.8	4.2	3.4	5.4					O=C(O)[C@@H]1NC[C@H](O)[C@@H](O)[C@@H]1O	4.4	
2.7	5.4	1.3	50					O=C(O)[C@@H]1NC[C@@H](O)[C@H](O)[C@H]1O	11	
17.5	2.6	4.2	6.3					O=C(O)[C@H]1NC[C@@H](O)[C@H](O)[C@H]1O	4.8	
